Test results reported in ChEMBL document CHEMBL3616436, “Synthesis, cytotoxicity and antimicrobial activity of thiourea derivatives incorporating 3-(trifluoromethyl)phenyl moiety” (Eur J Med Chem, 2015).
≈ marks a conversion by molar mass, not a printed value. Calls of active or inactive are those of the source. The rule behind the calls is not given here.

Tests used:
[1] = target: T1, DNA topoisomerase 4 (Staphylococcus epidermidis) (UniProt Q5HPI6+Q5HPI5); assay: Inhibition of decatenation activity of DNA topoisomerase 4 in Staphylococcus epidermidis ATCC 12228 using kDNA as substrate at 1 to 4 ug/ml after 1 hr using ethidium bromide staining by agarose gel electrophoresis; type: protein assay
T1 sequence (Q5HPI5 whole entry, looked up): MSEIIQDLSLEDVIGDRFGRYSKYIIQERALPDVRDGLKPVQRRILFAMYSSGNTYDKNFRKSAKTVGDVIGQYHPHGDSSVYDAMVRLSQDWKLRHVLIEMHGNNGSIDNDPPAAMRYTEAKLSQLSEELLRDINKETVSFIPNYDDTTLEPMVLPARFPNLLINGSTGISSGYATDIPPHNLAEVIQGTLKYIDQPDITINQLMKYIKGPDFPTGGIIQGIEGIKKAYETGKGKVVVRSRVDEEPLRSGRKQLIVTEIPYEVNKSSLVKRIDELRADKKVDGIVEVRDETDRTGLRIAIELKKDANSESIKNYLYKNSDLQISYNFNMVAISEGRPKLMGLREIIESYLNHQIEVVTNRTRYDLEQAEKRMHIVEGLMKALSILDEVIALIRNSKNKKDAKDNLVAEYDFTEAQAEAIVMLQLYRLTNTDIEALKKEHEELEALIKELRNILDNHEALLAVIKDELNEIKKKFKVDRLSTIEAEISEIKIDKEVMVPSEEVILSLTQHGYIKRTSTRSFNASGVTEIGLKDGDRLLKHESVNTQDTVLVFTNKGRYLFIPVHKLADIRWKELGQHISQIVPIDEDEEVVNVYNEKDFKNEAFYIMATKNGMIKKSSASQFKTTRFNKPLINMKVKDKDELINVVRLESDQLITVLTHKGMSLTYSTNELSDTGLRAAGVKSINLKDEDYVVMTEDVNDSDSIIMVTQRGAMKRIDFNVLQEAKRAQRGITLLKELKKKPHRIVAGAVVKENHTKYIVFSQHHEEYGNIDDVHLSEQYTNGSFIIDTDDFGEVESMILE
T1 sequence (Q5HPI6 whole entry, looked up): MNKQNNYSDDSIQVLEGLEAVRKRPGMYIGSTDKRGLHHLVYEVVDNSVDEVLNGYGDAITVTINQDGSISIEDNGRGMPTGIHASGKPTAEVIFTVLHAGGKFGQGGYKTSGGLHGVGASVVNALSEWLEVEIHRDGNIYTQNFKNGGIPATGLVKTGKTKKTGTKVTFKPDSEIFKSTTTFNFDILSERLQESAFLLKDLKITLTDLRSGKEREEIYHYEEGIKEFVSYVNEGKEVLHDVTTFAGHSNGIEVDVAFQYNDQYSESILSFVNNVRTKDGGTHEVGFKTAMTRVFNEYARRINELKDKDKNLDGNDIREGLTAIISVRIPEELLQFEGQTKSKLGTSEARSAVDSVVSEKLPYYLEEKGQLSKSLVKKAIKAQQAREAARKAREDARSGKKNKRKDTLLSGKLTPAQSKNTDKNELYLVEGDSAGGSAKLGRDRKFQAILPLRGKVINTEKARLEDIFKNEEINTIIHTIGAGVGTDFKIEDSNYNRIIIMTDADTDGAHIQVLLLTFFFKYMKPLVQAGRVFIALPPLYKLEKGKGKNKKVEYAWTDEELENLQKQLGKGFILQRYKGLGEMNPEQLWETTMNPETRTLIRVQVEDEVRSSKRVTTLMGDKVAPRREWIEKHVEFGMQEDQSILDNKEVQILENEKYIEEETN

[2] = target: T2, Topoisomerase IV (Staphylococcus aureus) (UniProt P0C1U9+P0C1S7); assay: Inhibition of decatenation activity of DNA topoisomerase 4 in hospital methicillin-resistant Staphylococcus aureus 54/05 using kDNA as substrate at 1 to 4 ug/ml after 1 hr using ethidium bromide staining by agarose gel electrophoresis; type: protein-complex assay
[3] = target: T2, Topoisomerase IV (Staphylococcus aureus); assay: Inhibition of decatenation activity of DNA topoisomerase 4 in hospital methicillin-resistant Staphylococcus aureus 81/05 using kDNA as substrate at 1 to 4 ug/ml after 1 hr using ethidium bromide staining by agarose gel electrophoresis; type: protein-complex assay
[4] = target: T1, DNA topoisomerase 4 (Staphylococcus epidermidis); assay: Inhibition of decatenation activity of DNA topoisomerase 4 in hospital methicillin-resistant Staphylococcus epidermidis 62/04 using kDNA as substrate at 1 to 4 ug/ml after 1 hr using ethidium bromide staining by agarose gel electrophoresis; type: protein assay
[5] = target: T1, DNA topoisomerase 4 (Staphylococcus epidermidis); assay: Inhibition of decatenation activity of DNA topoisomerase 4 in hospital methicillin-resistant Staphylococcus epidermidis 76/04 using kDNA as substrate at 1 to 4 ug/ml after 1 hr using ethidium bromide staining by agarose gel electrophoresis; type: protein assay
[6] = tested on: Staphylococcus epidermidis; assay: Inhibition of biofilm formation in Staphylococcus epidermidis ATCC 35984 after 24 hrs using MTT staining by spectrophotometer analysis; type: functional, organism-based; conditions: ATCC 35984, 24 h
Method in brief: (§1)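 Biofilm was grown for 24 h at 37 °C in TSB with 0.5% glucose from 10^7 CFU/mL inoculum, mixed 1:1 with compound. Final concentrations were 0.125–4 or 0.25–8 µg/ml. Wells were PBS-washed and MTT-stained for 2 h at 37 °C, solubilized in DMSO/glycine buffer and read at 554 nm. IC50 (50% inhibition of biofilm formation) was taken from the dose-response curve; quadruplicates.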

[7] = tested on: Staphylococcus epidermidis; assay: Inhibition of biofilm formation in Staphylococcus epidermidis 24/04 after 24 hrs using MTT staining by spectrophotometer analysis; type: functional, organism-based; conditions: 24/04, 24 h
[8] = tested on: Staphylococcus epidermidis; assay: Inhibition of biofilm formation in Staphylococcus epidermidis 62/04 after 24 hrs using MTT staining by spectrophotometer analysis; type: functional, organism-based; conditions: 62/04, 24 h; method in brief: as §1
[9] = tested on: Staphylococcus epidermidis; assay: Inhibition of biofilm formation in Staphylococcus epidermidis 63/04 after 24 hrs using MTT staining by spectrophotometer analysis; type: functional, organism-based; conditions: 63/04, 24 h; method in brief: as §1
[10] = tested on: Staphylococcus epidermidis; assay: Inhibition of biofilm formation in Staphylococcus epidermidis 76/04 after 24 hrs using MTT staining by spectrophotometer analysis; type: functional, organism-based; conditions: 76/04, 24 h; method in brief: as §1
[11] = tested on: Staphylococcus epidermidis; assay: Inhibition of biofilm formation in Staphylococcus epidermidis ATCC 12228 at 4 ug/ml after 24 hrs using MTT staining by spectrophotometer analysis; type: functional; conditions: ATCC 12228, 24 h
Method in brief: (§2)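 Methicillin-resistant hospital isolates or ATCC strains of S. epidermidis were grown overnight in tryptone soy broth with 0.5% glucose. Inoculum of 10^7 CFU/mL was mixed 1:1 with compound in TSB-glucose and incubated 24 h at 37 °C. Non-adherent cells were washed off with PBS, and wells were stained with MTT (0.5% in PBS) for 2 h at 37 °C. Stain was solubilized in DMSO/glycine buffer and read at A554. Inhibition is relative to drug-free control; quadruplicates.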

[12] = tested on: Staphylococcus epidermidis; assay: Inhibition of biofilm formation in Staphylococcus epidermidis […]/[…] at 4 ug/ml after 24 hrs using MTT staining by spectrophotometer analysis; type: functional; conditions: 16/04, 24 h
[13] = tested on: Staphylococcus epidermidis; assay: Inhibition of biofilm formation in Staphylococcus epidermidis 62/04 at 4 ug/ml after 24 hrs using MTT staining by spectrophotometer analysis; type: functional; conditions: 62/04, 24 h; method in brief: as §2
[14] = target: T2, Topoisomerase IV (Staphylococcus aureus); assay: Inhibition of decatenation activity of DNA topoisomerase 4 in Staphylococcus aureus NCTC 4163 using kDNA as substrate at 32 ug/ml […] using ethidium bromide staining by agarose gel electrophoresis; type: protein-complex assay
[15] = target: T2, Topoisomerase IV (Staphylococcus aureus); assay: Inhibition of decatenation activity of DNA topoisomerase 4 in Staphylococcus aureus ATCC 29213 using kDNA as substrate at 32 ug/ml […] using ethidium bromide staining by agarose gel electrophoresis; type: protein-complex assay
[16] = target: T1, DNA topoisomerase 4 (Staphylococcus epidermidis); assay: Inhibition of decatenation activity of DNA topoisomerase 4 in Staphylococcus epidermidis ATCC 12228 using kDNA as substrate at 32 ug/ml after 1 hr using ethidium bromide staining by agarose gel electrophoresis; type: protein assay
[17] = target: T2, Topoisomerase IV (Staphylococcus aureus); assay: Inhibition of decatenation activity of DNA topoisomerase 4 in hospital methicillin-resistant Staphylococcus aureus 53/05 using kDNA as substrate at 32 ug/ml after 1 hr using ethidium bromide staining by agarose gel electrophoresis; type: protein-complex assay
[18] = target: T2, Topoisomerase IV (Staphylococcus aureus); assay: Inhibition of decatenation activity of DNA topoisomerase 4 in hospital methicillin-resistant Staphylococcus aureus 81/05 using kDNA as substrate at 32 ug/ml after 1 hr using ethidium bromide staining by agarose gel electrophoresis; type: protein-complex assay
Method in brief: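 Enzyme was S. aureus topoisomerase IV from a commercial decatenation kit, with kinetoplast DNA as substrate (1 U per 200 ng kDNA) in the supplied buffer. Compound was present at 1, 4 or 32 µg/ml, 30 min at 37 °C. Reactions were stopped with STEB and extracted with chloroform/isoamyl alcohol, then run on 1% agarose in TAE for 1 h at 120 V and stained with ethidium bromide. No-enzyme and DMSO controls were included.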

[19] = target: T1, DNA topoisomerase 4 (Staphylococcus epidermidis); assay: Inhibition of decatenation activity of DNA topoisomerase 4 in hospital methicillin-resistant Staphylococcus epidermidis 23/04 using kDNA as substrate at 32 ug/ml after 1 hr using ethidium bromide staining by agarose gel electrophoresis; type: protein assay
[20] = target: T1, DNA topoisomerase 4 (Staphylococcus epidermidis); assay: Inhibition of decatenation activity of DNA topoisomerase 4 in hospital methicillin-resistant Staphylococcus epidermidis 62/04 using kDNA as substrate at 32 ug/ml after 1 hr using ethidium bromide staining by agarose gel electrophoresis; type: protein assay
[21] = target: T1, DNA topoisomerase 4 (Staphylococcus epidermidis); assay: Inhibition of decatenation activity of DNA topoisomerase 4 in hospital methicillin-resistant Staphylococcus epidermidis 63/04 using kDNA as substrate at 32 ug/ml after 1 hr using ethidium bromide staining by agarose gel electrophoresis; type: protein assay
[22] = target: T1, DNA topoisomerase 4 (Staphylococcus epidermidis); assay: Inhibition of decatenation activity of DNA topoisomerase 4 in hospital methicillin-resistant Staphylococcus epidermidis 76/04 using kDNA as substrate at 32 ug/ml after 1 hr using ethidium bromide staining by agarose gel electrophoresis; type: protein assay
[23] = target: T1, DNA topoisomerase 4 (Staphylococcus epidermidis); assay: Inhibition of decatenation activity of DNA topoisomerase 4 in hospital methicillin-resistant Staphylococcus epidermidis 151/04 using kDNA as substrate at 32 ug/ml after 1 hr using ethidium bromide staining by agarose gel electrophoresis; type: protein assay
[24] = target: T2, Topoisomerase IV (Staphylococcus aureus); assay: Inhibition of decatenation activity of DNA topoisomerase 4 in Staphylococcus aureus NCTC 4163 using kDNA as substrate at 1 to 4 ug/ml […] using ethidium bromide staining by agarose gel electrophoresis; type: protein-complex assay
[25] = target: T1, DNA topoisomerase 4 (Staphylococcus epidermidis); conditions: 24/04, at 1 to 4 µg/mL
[26] = target: T1, DNA topoisomerase 4 (Staphylococcus epidermidis); conditions: 24/04, at 32 µg/mL

Fc1ccc(NC(=S)Nc2cccc(C(F)(F)F)c2)cc1Cl
inhibition [1]: Active | inhibition [2]: Active | inhibition [3]: Active | inhibition [4]: Active | inhibition [5]: Active | IC50 [6]: 1.37 µg/mL (≈ 3.93 µM) | IC50 [7]: 1.59 µg/mL (≈ 4.56 µM) | IC50 [8]: 0.97 µg/mL (≈ 2.78 µM) | IC50 [9]: 2.39 µg/mL (≈ 6.85 µM) | IC50 [10]: 2.85 µg/mL (≈ 8.17 µM) | inhibition at 4 µg/mL [11]: 95.2% | inhibition at 4 µg/mL [12]: 72% | inhibition at 4 µg/mL [13]: 89.7% | inhibition [14]: Active | inhibition [15]: Active | inhibition [16]: Active | inhibition [17]: Active | inhibition [18]: Active | inhibition [19]: Active | inhibition [20]: Active | inhibition [21]: Active | inhibition [22]: Active | inhibition [23]: Active | inhibition [24]: Active | inhibition [25]: Active | inhibition [26]: Active

FC(F)(F)c1cccc(NC(=S)Nc2cccc(Br)c2)c1
inhibition [1]: Active | inhibition [2]: Active | inhibition [3]: Active | inhibition [4]: Active | inhibition [5]: Active | IC50 [6]: 3.84 µg/mL (≈ 10.2 µM) | IC50 [7]: 3.01 µg/mL (≈ 8.02 µM) | IC50 [8]: 1.98 µg/mL (≈ 5.28 µM) | IC50 [9]: 5 µg/mL (≈ 13.3 µM) | IC50 [10]: 2.98 µg/mL (≈ 7.94 µM) | inhibition at 4 µg/mL [11]: 87% | inhibition at 4 µg/mL [12]: 61.7% | inhibition at 4 µg/mL [13]: 84.8% | inhibition [14]: Active | inhibition [15]: Active | inhibition [16]: Active | inhibition [17]: Active | inhibition [18]: Active | inhibition [19]: Active | inhibition [20]: Active | inhibition [21]: Active | inhibition [22]: Active | inhibition [23]: Active | inhibition [24]: Active | inhibition [25]: Active | inhibition [26]: Active

O=C(O)c1cn(C2CC2)c2cc(N3CCNCC3)c(F)cc2c1=O [CIPROFLOXACIN]
inhibition [1]: Active | inhibition [2]: Active | inhibition [3]: Active | inhibition [4]: Active | inhibition [5]: Active | IC50 [6]: 11.6 µg/mL (≈ 35 µM) | IC50 [7]: 12.9 µg/mL (≈ 39.1 µM) | IC50 [8]: 4.81 µg/mL (≈ 14.5 µM) | IC50 [9]: 7.14 µg/mL (≈ 21.5 µM) | IC50 [10]: 7.93 µg/mL (≈ 23.9 µM) | inhibition at 4 µg/mL [11]: 21.3% | inhibition at 4 µg/mL [12]: 42% | inhibition at 4 µg/mL [13]: 59.9% | inhibition [14]: Active | inhibition [15]: Active | inhibition [16]: Active | inhibition [17]: Active | inhibition [18]: Active | inhibition [19]: Active | inhibition [20]: Active | inhibition [21]: Active | inhibition [22]: Active | inhibition [23]: Active | inhibition [24]: Active | inhibition [25]: Active | inhibition [26]: Active
